Calls of active or inactive are those of the source. No cut-off for these calls is given here.
Key:
[1] = molecular target: GABA-A receptor; anion channel (Rattus norvegicus) (UniProt O09028+P15431+P18506+P18508+P19969+P20236+P23574+P23576+P28471+P28473+P30191+P62813+P63079+P63138+Q91ZM7+Q9ES14); assay: Binding affinity by displacement of [3H]flumazenil from rat cortex homogenates; Not active; format: functional
Summary of the method: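 Displacement of [3H]flumazenil from rat cortex homogenates. […] Values are averages (±SD); some analogues were run once as a single set of triplicates. NA means an IC50 was not achieved at the highest dose tested.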

[2] = molecular target: T1, Gamma-aminobutyric acid receptor subunit alpha-1 (Homo sapiens) (UniProt P14867); assay: Maximum percent potentiation against gamma-aminobutyric acid (GABA) A receptor, alpha 1; details: Xenopus laevis
T1 sequence (whole entry): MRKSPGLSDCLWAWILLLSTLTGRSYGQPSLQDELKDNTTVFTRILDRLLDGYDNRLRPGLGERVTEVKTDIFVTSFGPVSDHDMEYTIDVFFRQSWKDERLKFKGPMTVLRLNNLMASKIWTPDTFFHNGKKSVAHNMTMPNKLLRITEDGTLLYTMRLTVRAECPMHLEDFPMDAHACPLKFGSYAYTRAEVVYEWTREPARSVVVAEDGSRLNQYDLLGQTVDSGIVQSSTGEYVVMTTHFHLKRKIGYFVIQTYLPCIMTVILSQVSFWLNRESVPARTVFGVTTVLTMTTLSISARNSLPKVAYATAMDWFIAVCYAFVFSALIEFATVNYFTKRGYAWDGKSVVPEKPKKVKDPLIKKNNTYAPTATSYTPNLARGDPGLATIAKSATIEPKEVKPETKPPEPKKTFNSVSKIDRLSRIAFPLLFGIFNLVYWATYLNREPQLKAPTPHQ
Summary of the method: (§1)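 Xenopus laevis oocytes were injected with human cRNA for the α, β and γ subunits needed to express each receptor subtype (α1, α2, α3 or α5). Electrophysiological recording was used to read potentiation, and the effective concentration and maximal percent potentiation were derived from it.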

[3] = molecular target: T2, Gamma-aminobutyric acid receptor subunit alpha-2 (Homo sapiens) (UniProt P47869); assay: Maximum percent potentiation against gamma-aminobutyric acid (GABA) A receptor, alpha 2; details: Xenopus laevis; summary of the method: as §1
T2 sequence (whole entry): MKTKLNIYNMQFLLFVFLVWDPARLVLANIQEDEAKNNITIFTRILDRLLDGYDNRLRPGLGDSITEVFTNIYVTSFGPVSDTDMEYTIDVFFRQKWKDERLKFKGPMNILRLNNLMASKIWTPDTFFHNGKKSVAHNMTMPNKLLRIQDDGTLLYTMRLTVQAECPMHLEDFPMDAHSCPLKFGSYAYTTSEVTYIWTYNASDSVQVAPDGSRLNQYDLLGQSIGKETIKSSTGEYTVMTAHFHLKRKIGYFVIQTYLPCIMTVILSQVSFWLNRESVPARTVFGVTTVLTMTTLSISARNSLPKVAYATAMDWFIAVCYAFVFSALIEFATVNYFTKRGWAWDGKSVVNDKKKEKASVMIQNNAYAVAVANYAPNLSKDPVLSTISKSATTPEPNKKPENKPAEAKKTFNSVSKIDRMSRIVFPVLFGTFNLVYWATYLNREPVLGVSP

[4] = organism: Rattus norvegicus; assay: Rat behavioral spontaneous Locomotor Activity; format: functional
Summary of the method: (§2)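 Male Sprague-Dawley rats received the test drug iv in 50% aqueous PEG-400, which also served as the control vehicle. They were then placed in an automated activity monitor, and movement time, total distance and vertical activity were recorded over 15 min. Each drug was compared against vehicle, and NS marks a difference that was not significant.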

[5] = molecular target: T3, Gamma-aminobutyric acid receptor subunit alpha-3 (Homo sapiens) (UniProt P34903); assay: Maximum percent potentiation against gamma-aminobutyric acid (GABA) A receptor, alpha 3; details: Xenopus laevis; summary of the method: as §1
T3 sequence (whole entry): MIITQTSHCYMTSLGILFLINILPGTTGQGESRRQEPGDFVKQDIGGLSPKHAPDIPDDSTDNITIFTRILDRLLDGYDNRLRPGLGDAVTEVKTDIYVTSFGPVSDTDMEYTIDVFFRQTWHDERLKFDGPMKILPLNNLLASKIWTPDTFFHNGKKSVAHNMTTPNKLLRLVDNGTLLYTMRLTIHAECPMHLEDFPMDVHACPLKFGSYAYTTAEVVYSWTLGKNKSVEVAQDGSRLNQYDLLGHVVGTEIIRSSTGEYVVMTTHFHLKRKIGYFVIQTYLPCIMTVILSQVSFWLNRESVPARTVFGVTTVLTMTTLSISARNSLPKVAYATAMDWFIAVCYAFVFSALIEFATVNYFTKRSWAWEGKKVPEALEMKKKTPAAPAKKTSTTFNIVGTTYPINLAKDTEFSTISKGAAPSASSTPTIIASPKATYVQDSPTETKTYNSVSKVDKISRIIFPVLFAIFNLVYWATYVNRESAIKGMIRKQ

[6] = molecular target: T4, Gamma-aminobutyric acid receptor subunit alpha-5 (Homo sapiens, UniProt P31644); assay: Effective concentration against Gamma-aminobutyric acid A receptor, alpha 5; set-up: species or system Xenopus laevis; summary of the method: as §1
T4 sequence (P31644 whole entry): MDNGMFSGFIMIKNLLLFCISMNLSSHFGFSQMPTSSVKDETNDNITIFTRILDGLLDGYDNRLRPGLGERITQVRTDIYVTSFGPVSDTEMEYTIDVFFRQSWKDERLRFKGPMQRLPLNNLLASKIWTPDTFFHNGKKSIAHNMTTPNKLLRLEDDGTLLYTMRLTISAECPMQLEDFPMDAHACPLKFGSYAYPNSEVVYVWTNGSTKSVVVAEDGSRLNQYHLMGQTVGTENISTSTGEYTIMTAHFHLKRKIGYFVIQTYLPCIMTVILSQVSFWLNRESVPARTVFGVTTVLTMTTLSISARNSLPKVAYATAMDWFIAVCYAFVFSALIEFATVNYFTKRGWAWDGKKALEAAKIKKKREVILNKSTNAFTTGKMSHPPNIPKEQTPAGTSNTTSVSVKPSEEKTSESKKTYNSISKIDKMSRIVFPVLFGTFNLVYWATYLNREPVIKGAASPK

[7] = molecular target: T5, Gamma-aminobutyric acid receptor subunit alpha-5 (Homo sapiens) (UniProt P31644); assay: Maximum percent potentiation against gamma-aminobutyric acid (GABA) A receptor, alpha 5; details: Xenopus laevis; summary of the method: as §1
T5 sequence (whole entry): T4 sequence (P31644 whole entry)

[8] = molecular target: T6, Gamma-aminobutyric acid receptor subunit alpha-1 (Homo sapiens, UniProt P14867); assay: Effective concentration against gamma-aminobutyric acid (GABA) A receptor, alpha 1; set-up: species or system Xenopus laevis; summary of the method: as §1
T6 sequence (P14867 whole entry): T1 sequence (whole entry)

[9] = molecular target: T7, Gamma-aminobutyric acid receptor subunit alpha-3 (Homo sapiens, UniProt P34903); assay: Effective concentration against gamma-aminobutyric acid (GABA) A receptor, alpha 3; set-up: species or system Xenopus laevis; summary of the method: as §1
T7 sequence (P34903 whole entry): T3 sequence (whole entry)

[10] = molecular target: T8, Gamma-aminobutyric acid receptor subunit alpha-2 (Homo sapiens, UniProt P47869); assay: Effective concentration against gamma-aminobutyric acid (GABA) A receptor, alpha 2; set-up: species or system Xenopus laevis; summary of the method: as §1
T8 sequence (P47869 whole entry): T2 sequence (whole entry)

[11] = molecular target: GABA-A receptor; anion channel; assay: Binding affinity was determined by displacement of [3H]flumazenil from rat cortex homogenates; format: functional
Summary of the method: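 Displacement of [3H]flumazenil from rat cortex homogenates. Values are averages (±SD); some analogues were run once as a single set of triplicates. NA means an IC50 was not achieved at the highest dose tested.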

[12] = organism: Rattus norvegicus; assay: Rat behavioral spontaneous Locomotor Activity; Not significant.; format: functional, organism-based; summary of the method: as §2

SMILES | NA [1] | Activity [2] [%] | Activity [3] [%] | minimum effective dose on locomotor activity [4] [mg/kg] | Activity [5] [%] | EC50 [6] [µM] | Activity [7] [%] | OMNI med [4] [mg/kg] | EC50 [8] [µM] | EC50 [9] [µM] | EC50 [10] [µM] | Ki [11] [µM] | NS [12]
CCCCCC(=O)N1CCc2nc(O)n3cc(-c4ccccc4F)nc3c2C1 | inactive | – | – | – | – | – | – | – | – | – | – | – | –
Oc1nc2c(c3nc(-c4ccccc4F)cn13)CNCC2 | inactive | – | – | – | – | – | – | – | – | – | – | – | –
Oc1nc2c(c3nc(-c4ccc(F)cc4)cn13)CN(Cc1ccccc1)CC2 | – | 186 | 155 | 1 | – | – | – | – | – | – | – | – | –
CCC(=O)N1CCc2nc(O)n3cc(-c4ccc(OC)cc4)nc3c2C1 | inactive | – | – | – | – | – | – | – | – | – | – | – | –
Cc1ccc(-c2nc3ccc(C)cn3c2CC(=O)N(C)C)cc1 [ZOLPIDEM] | – | 322 | 291 | – | 700 | > 3 | < 20 | 0.25 | – | – | – | – | –
Oc1nc2c(c3nc(-c4ccccc4F)cn13)CN(Cc1cccs1)CC2 | – | 50 | 54 | – | 96 | 0.375 | 49 | – | 0.107 | 0.367 | 0.067 | 0.0005 | –
Cc1ccc(-c2cn3c(O)nc4c(c3n2)CN(Cc2ccccc2)CC4)cc1 | – | 62 | 94 | – | 174 | 0.65 | 17 | – | 0.266 | 3.83 | 1.18 | 0.043 | –
Oc1nc2c(c3nc(-c4cccc(F)c4)cn13)CN(Cc1ccccc1)CC2 | – | 92 | 81 | 2 | – | – | – | – | – | – | – | – | –
Oc1nc2c(c3nc(-c4ccccc4F)cn13)CN(Cc1ccncc1)CC2 | – | 17 | 42 | – | 58 | – | 0 | – | 0.053 | 0.033 | 0.099 | 0.0009 | inactive
COc1ccc(-c2cn3c(O)nc4c(c3n2)CN(C(=O)c2ccccc2)CC4)cc1 | inactive | – | – | – | – | – | – | – | – | – | – | – | –
O=c1[nH]c2c(c3nc(-c4ccc(F)cc4F)cn13)CN(Cc1ccccc1)CC2 | – | – | – | – | – | 0.323 | – | – | 0.092 | 0.5 | 0.21 | 0.002 | –
O=C(c1ccccc1)N1CCc2nc(O)n3cc(-c4cccc(Cl)c4)nc3c2C1 | inactive | – | – | – | – | – | – | – | – | – | – | – | –
Cc1nnc2n1-c1ccc(Cl)cc1C(c1ccccc1)=NC2 [ALPRAZOLAM] | – | 327 | 333 | – | 774 | 0.01 | 206 | 0.125 | 0.037 | 0.069 | 0.012 | 0.0033 | –
Oc1nc2c(c3nc(-c4ccccc4F)cn13)CN(CC1CC1)CC2 | – | 31 | 36 | – | 28 | 0.094 | 7 | – | 0.135 | 0.424 | 1.16 | 0.03 | –
CCCCN1CCc2nc(O)n3cc(-c4ccccc4F)nc3c2C1 | – | 70 | 86 | – | 72 | 0.291 | 4 | – | 0.258 | 0.394 | 0.247 | 0.0073 | –
Oc1nc2c(c3nc(-c4ccccc4F)cn13)CN(Cc1cccnc1)CC2 | – | 29 | 78 | 0.5 | 81 | – | 0 | – | – | – | – | – | –
O=c1[nH]c2c(c3nc(-c4ccccc4F)cn13)CN(Cc1ccccc1)CC2 | – | – | – | – | – | 0.074 | – | – | 0.018 | 0.02 | 0.02 | 0.0013 | –
COc1ccc(-c2cn3c(O)nc4c(c3n2)CN(Cc2ccccc2)CC4)cc1 | – | 122 | 142 | 0.06 | – | – | – | – | – | – | – | – | –

Source: ChEMBL document CHEMBL1135642, “Synthesis and biological evaluation of 7,8,9,10-tetrahydroimidazo[1,2-c]pyrido[3,4-e]pyrimdin-5(6H)-ones as functionally selective ligands of the benzodiazepine receptor site on the GABA(A) receptor” (J Med Chem, 2002)
